Reference: ChEMBL document CHEMBL1126800, “Preparation of substituted N-phenyl-4-aryl-2-pyrimidinamines as mediator release inhibitors” (J Med Chem, 1993)

Key:
Homo sapiens [1] = organism: Homo sapiens; experiment: In vitro inhibition of histamine release from human basophils; H= Compound interfered with the histamine assay; format: functional, organism-based
Summary of the method: (§1)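 Human basophils separated from leukocytes were incubated with test compound, then challenged with anti-IgE or antigen (Lichtenstein method). Histamine release was measured against controls and blanks. IC50 is the concentration lowering histamine release by 50%.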

Homo sapiens [2] = organism: Homo sapiens; experiment: In vitro inhibition of histamine release from human basophils; format: functional, organism-based; settings: Homo sapiens; summary of the method: as §1
Homo sapiens [3] = organism: Homo sapiens; experiment: Tested for in vitro cell leukotriene C4 release inhibition by radioimmunoassay; format: functional, organism-based
Summary of the method: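 Basophils were incubated with compound and challenged. LTC4 release was measured by radioimmunoassay, with duplicate samples processed per the [3H] LTC4 RIA kit procedure. Histamine release was measured simultaneously on a second portion of the same cells. IC50 is from n = 5.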

Mus musculus = experiment: Tested for in vivo activity in mouse by passive cutaneous anaphylaxis (PCA) test; format: functional; settings: read-out: ID50 (the source's name)
Summary of the method: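 Mouse passive cutaneous anaphylaxis test with oral dosing of compound. Read at times of […] after dosing. Value expressed as ID50 in mg/kg.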

[4] = Tested for toxic concentration in mice; format: ADME, organism-based; settings: mouse, in vivo

Row | Compound | IC50 (Homo sapiens [2]) [nM] | further results
1 | CNc1ccc(Nc2nccc(-c3ccncc3)n2)cc1.Cl.Cl |  | IC50 (Homo sapiens [1]): Compound interfered with the histamine assay
2 | Nc1ccc(Nc2nccc(-c3cccnc3)n2)cc1 | 2800 | 
3 | Cc1cc(C)cc(Nc2nccc(-c3ccco3)n2)c1 | 700 | 
4 | COc1cccc(Nc2nccc(-c3ccc(C)o3)n2)c1 | 1500 | 
5 | CC(=O)N(C)c1ccc(Nc2nccc(-c3cccnc3)n2)cc1 | 900 | 
6 | Cc1cccc(Nc2nccc(-c3ccccn3)n2)c1 | 700 | 
7 | Cc1cc(-c2ccnc(Nc3ccc(N(C)C)cc3)n2)c(C)o1 | 4900 | 
8 | CC(=O)c1cccc(Nc2nccc(-c3cccnc3)n2)c1 | 4100 | 
9 | Cc1cccc(Nc2nccc(-c3ccc(C)s3)n2)c1 | 1400 | 
10 | c1ccc(Nc2nccc(-c3cccnc3)n2)cc1 | 900 | 
11 | c1cc(Nc2nccc(-c3cccnc3)n2)cc(OCCn2ccnc2)c1 | 100 | 
12 | c1ccc(-c2ccnc(Nc3cccc(-n4ccnc4)c3)n2)nc1 | 300 | IC50 (Homo sapiens [3]): 205 nM; ED50 (Mus musculus): 50 mg/kg; LD50 [4]: 800 mg/kg
13 | COc1cccc(Nc2nccc(-c3cc4ccccc4o3)n2)c1 | 2800 | 
14 | Cc1cc(-c2ccco2)nc(Nc2ccc(N(C)C)cc2)n1 | 5900 | 
15 | CCc1ccc(Nc2nccc(-c3cnccn3)n2)cc1 | 1900 | 
16 | CCc1cccc(Nc2nccc(-c3ccsc3)n2)c1 | 1100 | 
17 | CC(=O)Nc1ccc(Nc2nccc(-c3ccccn3)n2)cc1 | 1500 | 
18 | COc1cccc(Nc2nc(C)cc(-c3ccncc3)n2)c1 | > 24000 | 
19 | CC1CCN(c2cccc(Nc3nccc(-c4cccs4)n3)c2)CC1 | 3500 | 
20 | CCN(CC)CCOc1ccccc1Nc1nccc(-c2cccnc2)n1 | > 6000 | 

Row | Compound | IC50 (Homo sapiens [2]) [nM] | further results
21 | CN(C)c1ccc(Nc2nccc(-c3ccsc3)n2)cc1 | 2100 | 
22 | COc1cccc(Nc2nccc(-c3sccc3C)n2)c1 | > 24000 | 
23 | c1csc(-c2ccnc(Nc3ccc(-n4ccnc4)cc3)n2)c1 | 4300 | 
24 | CCN(CC)CCOc1cccc(Nc2nccc(-c3ccccn3)n2)c1 | 1200 | 
25 | Cc1cc(-c2ccncc2)nc(Nc2cccc(N(C)C)c2)n1 | > 24000 | 
26 | CCN(CC)CCOc1ccc(Nc2nccc(-c3ccncc3)n2)cc1 | 200 | 
27 | Cc1cc(-c2ccc(C)s2)nc(Nc2ccccc2)n1 | 24800 | 
28 | Fc1cccc(Nc2nccc(-c3ccccn3)n2)c1 | 1000 | 
29 | CCN(CC)CCOc1ccc(Nc2nccc(-c3ccco3)n2)cc1 | 1300 | 
30 | COc1ccc(Nc2nccc(-c3cccnc3)n2)cc1 | 1700 | 
31 | CC1CCN(c2ccc(Nc3nccc(-c4cccnc4)n3)cc2)CC1 | 500 | 
32 | c1ccc(Nc2nccc(-c3ccncc3)n2)cc1 | 900 | 
33 | Cc1ccc(Nc2nccc(-c3ccccn3)n2)cc1C | 5900 | 
34 | COc1cccc(Nc2nccc(-c3cccnc3)n2)c1 | 300 | 
35 | CCc1cccc(Nc2nccc(-c3ccccn3)n2)c1 | 1400 | 
36 | FC(F)(F)c1cc(Nc2nccc(-c3ccncc3)n2)ccc1-n1ccnc1 | 400 | 
37 | c1cc(Nc2nccc(-c3cccs3)n2)cc(OCCn2ccnc2)c1 | 100 | 
38 | Cc1cccc(Nc2nccc(-c3cccs3)n2)c1 | 300 | 
39 | CN(C)c1ccc(Nc2nccc(-c3ccncc3)n2)cc1 | 3700 | 
40 | CN(C)c1ccc(Nc2nccc(-c3ccccn3)n2)cc1 | 3300 | 
